Series [1] relates to HCC70. The series is described as follows: Effect on total STAT5 level in human HCC70 cells at 0.3 to 3 uM after 3 hrs by Western blotting analysis. It counts as functional, cell-based. The following applies: dose 0.3-3 µM. A digest of the protocol: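 Breast cancer cells were treated with vehicle (0.1% DMSO) or compound, then lysed in RIPA with PMSF and phosphatase inhibitors. 20–50 μg protein was run on 8 or 12% SDS-PAGE, blotted to PVDF, blocked in 5% BSA, probed with primary antibodies overnight at 4 °C, then HRP secondaries, with ECL detection.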

Series [2] can be described thus: Toxicity in NOD/SCID mouse xenografted with patient-derived breast cancer cells assessed as lethargy at 5 to 15 mg/kg, iv administered once daily for 20 days. It is filed as organism-based. The following applies: in vivo, 480 h, dose 5-15 mg/kg, time 20 day.
For series [3], the system named is MDA231-LM2-4175. The series is described as follows: Inhibition of cell invasion in human MDA231-LM2-4175 cells incubated for 12 hrs by crystal violet staining based transwell assay. It is filed as functional. The following applies: dose 1-3 µM. The procedure, abridged: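 Cells seeded at 1.5×10^4–3×10^4 per well in the upper chamber of 8.0 µm pore Transwell inserts and treated with graded compound for 12 h. Non-invading cells removed with cotton. Invaded cells fixed in 4% paraformaldehyde, stained with crystal violet, photographed and counted. Triplicate.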

In series [4] the target is T1, Signal transducer and activator of transcription 3 (Homo sapiens, UniProt P40763). The series is described as follows: Inhibition of STAT3 phosphorylation at Ser727 residue in human MDA-MB-468 cells at 3 uM after 3 hrs by Western blotting analysis. It counts as cell-based. (In western blotting, separated proteins are transferred to a membrane and probed.)
T1 sequence (P40763 whole entry): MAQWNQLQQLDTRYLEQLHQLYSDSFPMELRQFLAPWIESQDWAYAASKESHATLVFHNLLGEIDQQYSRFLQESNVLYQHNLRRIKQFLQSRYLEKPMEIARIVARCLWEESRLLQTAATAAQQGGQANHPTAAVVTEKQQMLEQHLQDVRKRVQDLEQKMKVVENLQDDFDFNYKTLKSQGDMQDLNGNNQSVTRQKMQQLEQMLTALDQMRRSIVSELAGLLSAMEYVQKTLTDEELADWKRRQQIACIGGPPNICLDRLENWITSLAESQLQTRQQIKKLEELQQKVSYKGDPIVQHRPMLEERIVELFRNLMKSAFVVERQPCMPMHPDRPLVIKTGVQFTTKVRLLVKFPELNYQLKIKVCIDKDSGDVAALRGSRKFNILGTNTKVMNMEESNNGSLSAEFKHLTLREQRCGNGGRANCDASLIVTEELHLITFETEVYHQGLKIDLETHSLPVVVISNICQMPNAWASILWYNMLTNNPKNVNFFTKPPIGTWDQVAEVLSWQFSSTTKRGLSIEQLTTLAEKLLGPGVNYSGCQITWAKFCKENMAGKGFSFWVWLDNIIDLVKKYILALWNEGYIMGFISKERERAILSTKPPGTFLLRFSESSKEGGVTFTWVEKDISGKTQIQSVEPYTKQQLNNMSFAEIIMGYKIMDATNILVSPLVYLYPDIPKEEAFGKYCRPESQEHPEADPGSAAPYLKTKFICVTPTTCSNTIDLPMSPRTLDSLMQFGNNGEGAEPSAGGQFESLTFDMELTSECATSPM
Series [5] has as its system MDA-MB-231. The series can be described thus: Induction of apoptosis in human MDA-MB-231 cells assessed as early apoptotic cells at 1 uM after 48 hrs by Annexin-V-FITC/propidium iodide staining based flow cytometric analysis (reference value: 2.98%). It counts as functional.
Series [6] relates to H9c2. The series is described as follows: Antiproliferative activity against rat H9C2 cells assessed as reduction in cell viability after 72 hrs by CCK8 assay. It is filed as cell-based. The following applies: H9c2, 72 h. The procedure, abridged:
(§1)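 Cells seeded at 1000–8000 per well were grown overnight, then exposed to 0.1–100 μM compound or 0.1% DMSO vehicle for 72 h. CCK-8 was added for 0.5–4 h at 37 °C and absorbance read at 480 nm. Viability = (OD compound − blank)/(OD vehicle − blank) × 100, with medium as blank. IC50 fitted from three independent experiments.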

The subject of series [7] is MDA-MB-468. The series can be described thus: Induction of apoptosis in human MDA-MB-468 cells assessed as late apoptotic cells at 3 uM after 48 hrs by Annexin-V-FITC/propidium iodide staining based flow cytometric analysis (reference value: 1.25%). It counts as functional.
For series [8], the system named is HCC70. The series is described as follows: Inhibition of cell migration in human HCC70 cells incubated for 12 to 96 hrs by wound healing assay. It counts as functional, cell-based. The following applies: dose 0.3-3 µM, time 12-96 hrs. A digest of the protocol:
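Confluent monolayer (0.8–1.2×10^6 cells/well) scratched with a pipette tip, then treated with 0–3 µM compound until vehicle cells filled the gap. Imaged by microscope after about 12–96 h. Triplicate.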

Series [9] deals with T1, Signal transducer and activator of transcription 3. The series is described as follows: Inhibition of STAT3 in human HCC70 cells assessed as downregulation of Mcl-1 expression at 0.3 to 3 uM after 24 hrs by western blot analysis. It counts as cell-based. The following applies: dose 0.3-3 µM. A digest of the protocol:
(§2)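 TNBC cells given vehicle (0.1% DMSO) or graded compound levels for 24 h, lysed in RIPA with PMSF and phosphatase inhibitors. BCA-quantified lysate (20–50 µg) run on SDS-PAGE, transferred to PVDF, blocked in 5% BSA. Probed overnight at 4 °C for Bcl-xL, Mcl-1 and c-Myc, with β-actin. HRP secondary, ECL detection. Three independent experiments.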

In series [10] the test system is Breast cancer cell line. The series can be described thus: Antitumor activity against patient-derived breast cancer cells xenografted in NOD/SCID mouse assessed as reduction in Ki67 expression at 5 to 15 mg/kg, iv administered once daily for 20 days by immunohistochemical analysis. The conditions noted are these: Homo sapiens, dose 5-15 mg/kg, time 20.0 day. It counts as functional, organism-based. A general note: In xenograft studies the graft and the host belong to different species.

Series [11] concerns the target T1, Signal transducer and activator of transcription 3. The series can be described thus: Inhibition of STAT3 in human MDA-MB-468 cells assessed as downregulation of c-Myc expression at 0.3 to 3 uM after 24 hrs by western blot analysis. The following applies: dose 0.3-3 µM. It is filed as cell-based. The procedure, abridged:
as §2

In series [12] the test system is MDA-MB-468. The series can be described thus: Induction of apoptosis in human MDA-MB-468 cells assessed as viable cells at 1 uM after 48 hrs by Annexin-V-FITC/propidium iodide staining based flow cytometric analysis (reference value: 95.5%). It is filed as functional. The conditions noted are these: read-out: Activity. (In general: A flow cytometer gives signals particle by particle.)

For series [13], the target named is T1, Signal transducer and activator of transcription 3. The series is described as follows: Binding affinity to STAT3 (unknown origin) […].
A short description of series [14]: Toxicity in NOD/SCID mouse xenografted with patient-derived breast cancer cells assessed as loss of appetite at 5 to 15 mg/kg, iv administered once daily for 20 days. The following applies: in vivo, 480 h, dose 5-15 mg/kg, time 20 day. It is filed as organism-based.
In series [15] the test system is MDA-MB-231. The series is described as follows: Induction of apoptosis in human MDA-MB-231 cells assessed as increase in caspase-7 cleavage at 3 uM after 48 hrs by Western blot analysis. It is filed as functional, cell-based. The procedure, abridged: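 Cells were treated with vehicle (0.1% DMSO) or compound, then analysed by western blot of RIPA lysates (20–50 μg protein, SDS-PAGE, PVDF) for PARP and cleaved caspase-7, with β-actin as loading control. Three independent experiments.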

The subject of series [16] is MDA-MB-231. The series is described as follows: Induction of apoptosis in human MDA-MB-231 cells assessed as necrotic cells at 3 uM after 48 hrs by Annexin-V-FITC/propidium iodide staining based flow cytometric analysis (Rvb =0.543%). It is filed as functional.
For series [17], the system named is MDA231-LM2-4175. The series can be described thus: Antitumor activity against iv dosed human MDA231-LM2-4175 cells xenografted in mouse assessed as tumor growth inhibition administered once daily for 20 days. It is filed as functional, organism-based. The following applies: dose 5-15 mg/kg, time 20.0 day.
Series [18] in a line: Antiproliferative activity against human MDA231-LM2-4175 cells assessed as reduction in cell viability after 72 hrs by CCK8 assay. It counts as functional, cell-based. The following applies: MDA231-LM2-4175, 72 h. The procedure, abridged: as §1
Series [19] deals with T1, Signal transducer and activator of transcription 3. The series can be described thus: Inhibition of Flag-tagged STAT3 dimerization (unknown origin) expressed in HEK293T cells after 24 hrs by confocal microscopic analysis. It is filed as cell-based. The following applies: dose 1-3 µM. A digest of the protocol:
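HEK-293T cells transfected with HA-STAT3 and Flag-STAT3. After 24 h, treated with vehicle (0.1% DMSO) or compound for 24 h, with IL-6 100 ng/mL added for 30 min. Fixed in paraformaldehyde, permeabilised with Triton X-100, stained with anti-HA and anti-Flag plus Alexa 488/555 secondaries and DAPI. Confocal imaging for colocalisation.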

The nature of series [20]: Induction of apoptosis in human MDA231-LM2-4175 cells assessed as viable cells at 1 uM after 48 hrs by Annexin-V-FITC/propidium iodide staining based flow cytometric analysis (reference value: 94.4%). It counts as functional. The following applies: read-out: Activity.
Series [21] has as its system MDA-MB-468. The series is described as follows: Induction of apoptosis in human MDA-MB-468 cells assessed as early apoptotic cells at 3 uM after 48 hrs by Annexin-V-FITC/propidium iodide staining based flow cytometric analysis (reference value: 2.66%). It is filed as functional.
For series [22], the system named is MDA231-LM2-4175. The series is described as follows: Antitumor activity against human MDA231-LM2-4175 cells xenografted in mouse assessed as reduction in Ki67 expression at 5 to 15 mg/kg, iv administered once daily for 20 days by immunohistochemical analysis. It counts as functional, organism-based. The conditions noted are these: dose 5-15 mg/kg, time 20.0 day.

The target of series [23] is T1, Signal transducer and activator of transcription 3. The series is described as follows: Inhibition of Flag-tagged STAT3 dimerization (unknown origin) expressed in HEK293T cells preincubated for 3 hrs followed by IL-3 stimulation by immunoprecipitation analysis. The following applies: dose 1-3 µM. It is filed as cell-based.

The source of these data is ChEMBL document CHEMBL4825680, “Structure-based discovery of potent and selective small-molecule inhibitors targeting signal transducer and activator of transcription 3 (STAT3)” (Eur J Med Chem, 2021).

Active and inactive are the calls of the source. The calls are words filed in the database; no cut-off is given here.

The IC50 is the concentration that gives 50% inhibition. Broadly, the Kd is the free concentration of one partner at which half of the binding sites on the other are occupied at equilibrium, for simple one-to-one binding. Take `O=C(Cc1c(-c2ccccc2)nc2ccccn12)Nc1ccc2c(c1)S(=O)(=O)C=C2`: the outcome in series [1] and in series [22] was inactive. Further, the Activity result in series [2] was “Non-Toxic”; in series [5], 7.38%; in series [7] it was 27.8%; in series [14], “Non-Toxic”; in series [16] it was 2.09%; in [17], “Dose-Dependent Effect”. Also, the Activity in [21] was 32.3%. The inhibition result in series [3], in series [8], in [19] and in [23] was “Dose-Dependent Effect” throughout. Besides, the inhibition entry in [4] is “inactive”. The values for the IC50 in series [6] and in series [18] were 6790 nM and 2500 nM, respectively. Moreover, the inhibition entry in series [9] and in series [11] was “Active” each time. Also, the outcome in series [10] and in [15] was Active. For the same compound, the figures for the viability at 1 µM in series [12] and in [20] were 57.9% and 88.7%, respectively. The affinity in [13], expressed as Kd, was 432 nM.
